12 molecules from ChEMBL document CHEMBL1157627, “A novel insulin secretagogue based on a dinucleoside polyphosphate scaffold” (J Med Chem, 2010) can be followed below.

Data set [1] concerns the target T1, P2Y purinoceptor 1 (Homo sapiens, UniProt P47900). Put plainly: Agonist activity at P2Y1 receptor expressed in human HEK293 cells. The data set is classed as functional, cell-based.
The test system of data set [2] is Pancreas. As to the kind of experiment: Induction of insulin secretion in isolated rat pancreas. Format: functional, tissue-based.
Data set [3] has as its system Pancreas. As to the kind of experiment: Induction of insulin secretion in isolated rat pancreas relative to basal level. Format: functional.
Data set [4] in a line: Stability in human blood assessed as half life. The data set is classed as ADME, tissue-based.
Data set [5] can be described thus: Stability after 3 hrs in presence of alkaline phosphatase. Format: ADME. Conditions: isolated protein; call rule not given here. The method in brief: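 4 mM nucleotide with calf intestine alkaline phosphatase (12.5 units) in 0.1 M Tris-HCl, 0.1 M MgCl2, final pH 9.8, at 37 °C for 3 h. Stopped at 80 °C for 15 min, then weak anion-exchange cleanup and freeze-drying. Residual analogue quantified by change in reverse-phase HPLC peak integration over time.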

Data set [6] concerns Rattus norvegicus. As to the kind of experiment: Antihyperglycemic activity against Han Wistar rat assessed as blood glucose level at […], iv after 45 mins by OGTT. The data set is classed as functional.
The test system of data set [7] is Rattus norvegicus. As to the kind of experiment: Antihyperglycemic activity against Han Wistar rat assessed as increase in insulin level at […], iv after 5 mins relative to basal level. Format: functional.
For data set [8], the target named is T1, P2Y purinoceptor 1. As to the kind of experiment: Agonist activity at G-protein coupled P2Y1 receptor expressed in human 1321N1 cells assessed as increase in calcium by Fura2 assay. The data set is classed as functional, cell-based. The method in brief:
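Cell suspensions loaded with fura-2; [Ca2+]i read by dual-excitation spectrofluorometry at 37 °C in 10 mM HEPES-buffered saline pH 7.4 with 1 mM CaCl2 and 1 mM MgCl2. EC50 from maximal [Ca2+]i rise across concentrations; three experiments on separate days.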

For data set [9], the system named is Pancreas. As to the kind of experiment: Increase in insulin secretion in isolated rat pancreas relative to ATP. The data set is classed as functional.
The nature of data set [10]: Stability in human serum assessed as half life of hydrolysis. Format: ADME, cell-free.
The subject of data set [11] is Rattus norvegicus. As to the kind of experiment: Antihyperglycemic activity against Han Wistar rat assessed as blood glucose level at […], iv after 150 mins by OGTT. The data set is classed as functional.
Data set [12] in a line: Stability in human whole blood assessed as half life. Format: ADME, tissue-based.
For data set [13], the system named is Rattus norvegicus. As to the kind of experiment: Antihyperglycemic activity against Han Wistar rat assessed as blood glucose level at 1 mg/kg, po after 45 mins by OGTT. Format: functional. The method in brief: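 Overnight-fasted male Wistar Han rats, 10-11 weeks old, jugular-cannulated, 5 per group. Glibenclamide 1 mg/kg given orally at t = -30 min, then oral glucose 2 g/kg (3 mL/kg) at t = 0. Tail vein blood glucose read by glucometer over time, compared with saline-treated controls.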

T1 sequence (P47900 whole entry): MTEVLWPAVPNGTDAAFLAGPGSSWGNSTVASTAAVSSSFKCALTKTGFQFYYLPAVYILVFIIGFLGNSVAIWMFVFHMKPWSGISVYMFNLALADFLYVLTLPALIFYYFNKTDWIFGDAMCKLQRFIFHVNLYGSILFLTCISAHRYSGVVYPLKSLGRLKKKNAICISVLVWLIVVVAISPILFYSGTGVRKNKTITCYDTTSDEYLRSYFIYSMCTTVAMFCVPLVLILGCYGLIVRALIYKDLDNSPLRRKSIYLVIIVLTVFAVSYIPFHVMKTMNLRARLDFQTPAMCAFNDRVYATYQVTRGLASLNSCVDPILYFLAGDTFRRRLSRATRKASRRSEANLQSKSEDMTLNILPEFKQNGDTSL

By EC50 is commonly meant the concentration giving half of the maximal effect. As to `[BH3-]P(=O)(OC[C@H]1O[C@@H](n2cnc3c(N)nc(SC)nc32)[C@H](O)[C@H]1O)OP(=O)([O-])OP(=O)([O-])[O-].[Na+].[Na+].[Na+].[Na+]` (stereo not given in full), the half-maximal effective concentration (EC50) at P2Y purinoceptor 1 [1] was found to be 0.0026 µM; with Pancreas [2] it was 0.028 µM. The “fold change (FC)” value in the data set with Pancreas [3] is 9.

As a reminder, the half-life is how long it takes for the measured level to halve. `Nc1nc2c(ncn2[C@@H]2O[C@H](COP(=O)(O)OP(=O)(O)OP(=O)(O)OP(=O)(O)OC[C@H]3O[C@@H](n4cnc5c(=O)[nH]c(N)nc54)[C@H](O)[C@@H]3O)[C@@H](O)[C@H]2O)c(=O)[nH]1`: in data set [4], the half-life came to 5 min.

As to `CSc1nc(N)c2ncn([C@@H]3O[C@H](COP(=O)([O-])CP(=O)([O-])OP(=O)([O-])OP(=O)([O-])OC[C@H]4O[C@@H](n5cnc6c(N)nc(SC)nc65)[C@H](O)[C@@H]4O)[C@@H](O)[C@H]3O)c2n1.[Na+].[Na+].[Na+].[Na+]`, in data set [5], the Stability result is given as “Stable”. The Activity in the data set with Rattus norvegicus [6] came to 100 mg/dL. In addition, in the data set with Rattus norvegicus [7], the FC is 4. Also, the half-maximal effective concentration (EC50) at P2Y purinoceptor 1 [8] (read-out: EC50) turned out to be 0.42 µM.

As for `CSc1nc(N)c2ncn([C@@H]3O[C@H](COP(=O)([O-])OP(=O)([O-])CP(=O)([O-])OP(=O)([O-])OC[C@H]4O[C@@H](n5cnc6c(N)nc(SC)nc65)[C@H](O)[C@@H]4O)[C@@H](O)[C@H]3O)c2n1.[Na+].[Na+].[Na+].[Na+]`, the Stability result in data set [5] is recorded as “Stable”. Also, the EC50 on P2Y purinoceptor 1 [8] (read-out: EC50) came out at 0.46 µM.

`CSc1nc(N)c2ncn([C@@H]3O[C@H](COP(=O)([O-])CP(=O)([O-])OP(=O)([O-])OC[C@H]4O[C@@H](n5cnc6c(N)nc(SC)nc65)[C@H](O)[C@@H]4O)[C@@H](O)[C@H]3O)c2n1.[Na+].[Na+].[Na+]`: the Stability entry in data set [5] is “Stable”. Further, on P2Y purinoceptor 1 [8] (1321-n1), the EC50 result is given as “Not Active”.

On to `Nc1ncnc2c1ncn2[C@H]1O[C@@H](COP(=O)(O)OP(=O)(O)OP(=O)(O)OC[C@@H]2O[C@H](n3cnc4c(N)ncnc43)[C@@H](O)[C@H]2O)[C@H](O)[C@@H]1O`, for which the EC50 at P2Y purinoceptor 1 [8] (read-out: EC50) turned out to be 0.011 µM.

In the case of `CCCCCCSc1nc(N)c2ncn([C@H]3O[C@@H](COP(O)(=S)OP(=O)(O)OP(=O)(O)O)[C@H](O)[C@@H]3O)c2n1` (stereo not given in full), the “fold change (FC)” value with Pancreas [9] was determined as 100.

Consider `CSc1nc(N)c2ncn([C@@H]3O[C@H](COP(=O)(O)OP(=O)(O)O)[C@@H](O)[C@H]3O)c2n1` (single isomer, unassigned), for which the half-life in data set [10] was 726 min.

As to `CSc1nc(N)c2ncn([C@@H]3O[C@H](COP(=O)(O)OP(=O)(O)CP(=O)(O)O)[C@@H](O)[C@H]3O)c2n1` (single isomer, unassigned), the Activity with Rattus norvegicus [11] came to 85 mg/dL. Besides, the EC50 on P2Y purinoceptor 1 [8] (read-out: EC50) is 0.08 µM.

For `Nc1ncnc2c1ncn2[C@@H]1O[C@H](COP(=O)(O)OP(=O)(O)O)[C@@H](O)[C@H]1O` [ADENOSINE DIPHOSPHATE], the half-maximal effective concentration (EC50) at P2Y purinoceptor 1 [8] (read-out: EC50) is 0.014 µM.

For `Nc1ncnc2c1ncn2[C@@H]1O[C@H](COP(=O)(O)OP(=O)(O)OP(=O)(O)OP(=O)(O)OC[C@H]2O[C@@H](n3cnc4c(N)ncnc43)[C@H](O)[C@@H]2O)[C@@H](O)[C@H]1O` [DIADENOSINE TETRAPHOSPHATE], in data set [12], the half-life is 2 min.

For the molecule `COc1ccc(Cl)cc1C(=O)NCCc1ccc(S(=O)(=O)NC(=O)NC2CCCCC2)cc1` [GLYBURIDE], the Activity in the data set with Rattus norvegicus [13] is 63 mg/dL.
